Source: PubChem
KCNK9 block = blocks the human KCNK9 two-pore domain potassium channel | Q9NPC2 | HEK293 KCNK9, FluxOR thallium flux fluorescence; active compounds read low | B-score at 10 µM | 310,000 tested, 1.2% active;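 active = ratio B-score over 3 SD below the library mean, with starting fluorescence within 5 SD of its mean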;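 also: negative B-score means less thallium flux so channel inhibition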
KCNK3 inh = human KCNK3 channel inhibition, primary screen | 340,000 tested, 0.84% active | CHO-KCNK3 thallium flux, FluxOR fluorescence; active compounds read low | O14649 | B-score at 10 µM | AID 602410;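 active = B-score under library mean minus 4 SD, starting fluorescence ratio at most library mean plus 5 SD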;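 also: more negative B-score means stronger inhibition of thallium flux through KCNK3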
KCNQ1 pot = potentiates or activates the human KCNQ1 potassium channel. P51787. 310,000 tested, 0.35% active. B-score at 10 µM. CHO-K1 KCNQ1, thallium flux FluxOR fluorescence; active compounds read high;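 active = fluorescence ratio B-score, a plate-corrected score, at least three library SD, with initial intensity B-score within 5 SD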
Target sequence (P51787 whole entry, looked up): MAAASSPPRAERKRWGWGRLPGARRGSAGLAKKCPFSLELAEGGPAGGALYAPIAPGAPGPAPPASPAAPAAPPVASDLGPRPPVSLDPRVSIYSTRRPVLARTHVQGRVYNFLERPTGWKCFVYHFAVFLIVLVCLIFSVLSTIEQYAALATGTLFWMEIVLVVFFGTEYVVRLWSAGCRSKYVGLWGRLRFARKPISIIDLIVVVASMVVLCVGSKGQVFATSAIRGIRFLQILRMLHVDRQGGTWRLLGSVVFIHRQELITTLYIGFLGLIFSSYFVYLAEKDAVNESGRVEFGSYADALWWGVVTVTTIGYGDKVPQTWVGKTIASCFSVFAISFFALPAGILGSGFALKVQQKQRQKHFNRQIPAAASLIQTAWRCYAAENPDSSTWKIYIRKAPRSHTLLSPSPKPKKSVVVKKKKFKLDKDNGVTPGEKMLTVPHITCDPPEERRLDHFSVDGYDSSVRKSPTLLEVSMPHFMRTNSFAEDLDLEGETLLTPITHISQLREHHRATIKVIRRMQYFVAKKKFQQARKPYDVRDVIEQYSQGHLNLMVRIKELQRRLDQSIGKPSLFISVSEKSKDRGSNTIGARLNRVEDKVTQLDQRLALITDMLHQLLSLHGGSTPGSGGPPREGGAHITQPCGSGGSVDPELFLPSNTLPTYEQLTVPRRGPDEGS
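assay system = CHO-K1 cells stably expressing KCNQ1 | medium = assay buffer, equal DMSO in all wells | timing = 37 °C overnight plating, 90-min dark dye load, 20-min compound pretreatment | measured by = kinetic FluxOR thallium fluorescence, 10-s 1-Hz baseline, 110-s post-stimulus read | measure = fluorescence change relative to baseline, converted to B score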
KCNQ1 block = human KCNQ1 channel inhibition. B-score at 10 µM. 310,000 tested, 1.3% active. CHO-K1 KCNQ1, FluxOR thallium flux fluorescence; active compounds read high. P51787;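 active = compounds whose thallium flux B-score, printed positive for inhibition, exceeds three library SD while starting fluorescence stays within three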;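 also: channel opened by potassium depolarization with thallium stimulus after 20 min compound exposure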
hERG rescue = hERG (human) protection from proarrhythmic block; CHO-hERG, FluxOR thallium flux, dofetilide IC70 present; activation (rescue from dofetilide block), less the hit threshold, % at 10 µM; 310,000 tested, 0.51% active; AID 1511;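 active = activation above the mean of controls blocked by dofetilide plus 5 SD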;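 also: thallium influx through hERG after potassium depolarization seen as dye fluorescence rise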
* hit, by the source's call; i = inactive; nt = not tested or not shown. Rows were chosen to be rich in hits. Some 3.1% of all compounds tested hit in one or more screens of this group.

SMILES	KCNK9 block	KCNK3 inh	KCNQ1 pot	KCNQ1 block	hERG rescue
CCn1cc(C(=O)NCCCOC(C)C)c(=O)c2cc(S(=O)(=O)N3CCOCC3)ccc21	i	i	i	i	-8
O=C1CC(Cc2ccc(Cl)cc2)C(=O)N1c1ccncc1 (stereo not drawn)	i	i	i	i	-5
CC(C)(C)c1ccc(-c2cn(-c3ccc(Br)cc3)c3[n+]2CCCS3)cc1	i	i	i	7*	-31
CC1(C)OC(=O)N(c2ccccc2)C12C=Cc1cc(Br)ccc1O2 (stereo not drawn)	-7.2*	i	i	i	-7
Cc1cc(N2CCN(c3ccccc3)CC2)nc(-c2ccccc2)n1	-7.6*	i	i	i	-2
Fc1cccc(CSc2ncnc3c2ncn3C2CCCCO2)c1 (stereo not drawn)	nt	i	nt	nt	nt
COc1cccc(C(=O)Nc2cccc3ccccc23)c1	i	i	i	i	-4
CCc1ccccc1NC(=O)N1C2CCCC1CC(NC(C)=O)C2 (stereo not drawn)	i	i	i	i	6.0*
O=C(Nc1ccc(Nc2ccncc2)cc1)c1ccc(Nc2ccnc3ccc([N+](=O)[O-])cc23)cc1[N+](=O)[O-]	i	i	i	i	13*
O=C(Nc1ccc(N2CCOCC2)cc1)c1ccc2nc(-c3ccco3)c(-c3ccco3)nc2c1	i	i	i	i	0
Cc1ccc(F)c(Oc2cc(NN3CCCCC3)c([N+](=O)[O-])cc2[N+](=O)[O-])c1	-7.3*	i	i	i	-9
COc1ccc(-c2csc3ncnc(N4CCN(S(=O)(=O)c5ccc(Cl)s5)CC4)c23)cc1	i	i	i	i	-14
CCOc1ccc(S(=O)(=O)N2CCOCC2)cc1NC(=O)CSCc1ccc(C)cc1	nt	i	nt	nt	nt
N/C(Cc1cccc2ccccc12)=N\OC(=O)c1ccccc1F	i	i	i	i	-1
CCOc1cc(/C=C2\N=C(SC)SC2=O)cc([N+](=O)[O-])c1OC(C)=O	i	i	i	12*	-25
O=C(Cn1nnc(-c2cccc(C(F)(F)F)c2)n1)N1CCCCCC1	i	i	i	i	5.1*
[O-][n+]1nc2ccccc2c2ccccc21	nt	i	nt	nt	nt
CC1(C)c2[nH]c3ccccc3c2C[C@@H]2C(=O)N(Cc3ccccc3)C(=O)N21	i	i	i	i	-10
CCOC(=O)c1c(NC(=O)C(C)Sc2nnc(C)c(=O)[nH]2)sc2c1CCCC2 (stereo not drawn)	i	i	i	i	-10
S=c1nc(SCc2ccccc2)[nH]c2ccccc12	i	i	54*	i	74*
CCOc1ccc(N(C)S(=O)(=O)c2ccc(C)c(C(=O)OCC(=O)c3c[nH]c4ccccc34)c2)cc1	-7.6*	i	i	i	-10
O=C(Nc1cc(-c2ccccc2)sc1C(=O)O)c1cccc(F)c1	i	i	i	6*	-11
O=C(Nc1ccccc1)C1=C[C@@H](C2CCCCC2)C[C@@H](OCc2ccc(CO)cc2)O1	-7.1*	i	i	i	-6
CCCOC(=O)C[N+](C)(C)CCOC1CC2CCC1(C)C2(C)C (stereo not drawn)	i	i	i	i	-11
Cc1ccc(C23CC4CC(CC(C(=O)N5CCN(C)CC5)(C4)C2)C3)cc1	i	i	i	i	-5
SMILES	KCNK9 block	KCNK3 inh	KCNQ1 pot	KCNQ1 block	hERG rescue
N#Cc1c(N2CCN(c3ccc([N+](=O)[O-])cc3)CC2)[n+](=O)c2ccc(Cl)cc2n1[O-]	nt	i	nt	nt	nt
COc1cccc(NC(=O)CN(C)S(=O)(=O)c2ccc3[nH]c(=O)oc3c2)c1	i	i	i	i	-10
Clc1ccc(Cc2ccccc2)nn1	i	i	i	i	5.3*
O=c1[nH]c(=S)[nH]c2sc3c(c12)CCCCCC3	i	i	10*	i	-3
Fc1ccccc1OCCCCSc1ncccn1	i	i	i	i	-14
COc1ccc(OCCCCOc2ccccc2Cl)cc1	i	i	i	i	-9
O=C1CSC(c2ccccn2)N1c1ccc(Cl)c(Cl)c1 (stereo not drawn)	-7.6*	i	i	i	-9
Cc1c(-c2ccccc2)oc2c(C(=O)N3CCN(c4ccc([N+](=O)[O-])cc4)CC3)cccc2c1=O	-7.1*	i	i	i	-18
O=C1N(c2ccccc2)C(c2ccc(Cl)cc2)N2CCCN12 (stereo not drawn)	i	i	i	i	-9
O=C(NCc1ccco1)c1ccc2c(c1)N(Cc1ccc(Cl)cc1)CCS2	-6.8*	i	i	i	-17
Cc1[nH]c2ccc(C(=O)OC(C)C(=O)N(C)c3ccccc3)cc2c1C (stereo not drawn)	i	i	i	i	-12
COc1ccc(CN(C(=O)CSc2nnc(-c3ccccc3C)o2)c2ccc(F)cc2)cc1	i	i	i	6*	-15
Cc1cc(-c2csc3nc[nH]c(=S)c23)cc(C)c1C	i	i	45*	i	8.1*
CCOC(=O)c1c(/N=C/C2=C(O)CCCC2=O)sc2c1CCCC2	i	i	i	i	5.9*
COc1ccc2nc(N3C(=O)CNC3=S)sc2c1	i	i	i	i	-6
COc1ccc(C(=O)N/N=C/c2ccccc2OC(=O)c2ccccc2)cc1	-14*	i	i	i	-8
O=C(N/N=C/c1cn(-c2cccs2)nc1-c1ccccc1)c1ccc(O)cc1	i	i	i	i	-36
Cc1ccc(C2=CSC3=NS(=O)(=O)CCN23)cc1	i	i	9*	i	1
CSc1ncc(C(=O)Nc2ccccc2Cl)c(C)n1	i	i	13*	i	-4
Clc1cnc(N/N=C/c2ccco2)c(Cl)c1	i	i	i	i	-4
CCOc1ccccc1NC(=O)c1ccc2nc[nH]c2c1	i	i	i	i	-3
Cn1ncc(Cl)c1C(=O)N1CCN(c2ccccc2)CC1	i	i	i	i	-16
CC(C)Cc1nnc(NC(=O)c2ccc3c(c2)NC(=O)C(C)S3)s1 (stereo not drawn)	i	i	i	i	-15
